Results gathered from unrelated publications.
Each line is one published result; the experiments were not run side by side.
Target: cGMP-dependent protein kinase 1 (PRKG1, Homo sapiens, UniProt Q13976)
One construct used (Q13976 1-671): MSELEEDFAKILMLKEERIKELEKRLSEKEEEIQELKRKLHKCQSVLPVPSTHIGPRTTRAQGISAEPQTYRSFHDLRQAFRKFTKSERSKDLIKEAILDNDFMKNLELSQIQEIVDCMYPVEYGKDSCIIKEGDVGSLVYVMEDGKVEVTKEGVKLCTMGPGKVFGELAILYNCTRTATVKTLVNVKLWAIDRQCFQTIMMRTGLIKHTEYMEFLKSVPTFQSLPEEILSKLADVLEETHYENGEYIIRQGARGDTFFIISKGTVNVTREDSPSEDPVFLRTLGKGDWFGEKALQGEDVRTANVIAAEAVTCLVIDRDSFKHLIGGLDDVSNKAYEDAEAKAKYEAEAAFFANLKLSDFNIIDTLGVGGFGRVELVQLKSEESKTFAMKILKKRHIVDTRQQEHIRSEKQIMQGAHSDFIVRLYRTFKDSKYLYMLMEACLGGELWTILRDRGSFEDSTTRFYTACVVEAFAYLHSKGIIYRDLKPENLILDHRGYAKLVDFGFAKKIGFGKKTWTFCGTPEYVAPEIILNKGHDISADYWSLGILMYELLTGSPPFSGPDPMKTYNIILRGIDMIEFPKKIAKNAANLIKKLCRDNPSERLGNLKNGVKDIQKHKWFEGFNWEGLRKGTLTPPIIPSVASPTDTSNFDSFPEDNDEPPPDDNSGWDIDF

Compound	assay	setting	endpoint	value
CN1CCC(c2cc(-c3ccncc3)c(-c3ccc(F)cc3)[nH]2)CC1	enzyme activity, inhibitor	10 µM	inhibition	9%
Nc1ncc(-c2nc(N3CCOCC3)nc(N3CCOCC3)n2)c(C(F)F)n1	binding, competition with immobilised ligand	10 µM	remaining binding	79%
Cn1cc(-c2cc(F)cc(N3CCn4c(cc5c4CCCC5)C3=O)c2CO)cc(Nc2ccc(N3CCN(C4COC4)CC3)cn2)c1=O	enzyme activity, inhibitor	0.1 µM	inhibition	8%
Cn1cncc1[C@](O)(COc1ccc(C#N)cc1-c1ccc(OC(F)(F)F)cc1)c1ccc(C#N)cc1	cell-free assay, competition with immobilised ligand	1 µM	remaining binding	91%
C#Cc1n[nH]c2c(-c3cn([C@@H](C)c4ccccc4)c(=O)[nH]c3=O)cc(F)cc12	enzyme activity, inhibitor	0.1 µM	inhibition	5.1%
COc1cc(Nc2ncc(F)c(Nc3ccc4c(n3)NC(=O)C(C)(C)O4)n2)cc(OC)c1OC	binding	10 µM	inhibition	0%
N#CC1(c2ccccn2)CCN(Cc2cc(C(=O)O)c(=O)n3ccccc23)CC1	cell-free assay, competition with immobilised ligand	1 µM	remaining binding	98%
Cn1cc(-c2cccc(N3CCc4c(sc5c4CC(C)(C)C5)C3=O)c2CO)cc(Nc2ccncn2)c1=O	enzyme activity, inhibitor	1 µM	inhibition	4%
Cc1nn(C)cc1-c1nc2c(N3CCN(Cc4ccc(Cl)cc4)CC3)c(Cl)cnc2[nH]1	binding, competition with immobilised ligand	1 µM	remaining binding	100%
C#Cc1n[nH]c2c(-c3cn([C@@H](C)c4ccccn4)c(=O)[nH]c3=O)cc(F)cc12	enzyme activity, inhibitor	0.1 µM	inhibition	0.5%
COc1ncccc1-c1cnn2ccc(N3CCN(C(=O)OC(C)C)CC3)nc12	binding, competition with immobilised ligand	1 µM	remaining binding	100%
